According to ChEMBL document CHEMBL1149170, “Khellinone derivatives as blockers of the voltage-gated potassium channel Kv1.3: synthesis and immunosuppressive activity” (J Med Chem, 2004):
Values belong to the compound of their own block, whether it stands above or below them.

Legend:
[1] = biological target: T1, Potassium voltage-gated channel subfamily A member 3 (Homo sapiens, UniProt P22001); assay: Dissociation constant for the blockade of voltage-gated potassium channel subunit Kv1.3 in human lymphocytes; no effect when tested at 1 uM; type: cell-based
How it was run: (§1)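 Whole-cell patch clamp on cells stably expressing Kv1.3, holding potential −80 mV. Bath: Ringer (160 mM NaCl, 4.5 mM KCl, 2 mM CaCl2, 1 mM MgCl2, 10 mM HEPES, pH 7.4). Pipette: 134 mM KF, 2 mM MgCl2, 10 mM HEPES, 10 mM EGTA, pH 7.2. 500-ms pulses to 40 mV every 45 s. Single test concentration only.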

[2] = biological target: T1, Potassium voltage-gated channel subfamily A member 3; assay: Dissociation constant for the blockage of voltage-gated potassium channel subunit Kv1.3 in human lymphocytes; type: cell-based
[3] = Selectivity for Kv1.3 over Kv1.1 voltage-gated potassium channel subunit
How it was run: (§2)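 Ringer bath, KF/EGTA pipette. Kv1.1, Kv1.2, Kv1.5, Kv1.7 and IKCa1 recorded in stably or transiently expressing cells. Kd from Hill fit to reduction in current area. Each compound 2–3 times at 3–5 concentrations.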

[4] = species: Homo sapiens; assay: Inhibition of anti-CD3 dependent human T cell proliferation; type: functional
How it was run: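 PBMCs from healthy volunteers, isolated on a density gradient, seeded at 2×10^5 cells/well in supplemented RPMI 1640. Compound preincubation 60 min, then anti-CD3 antibody 50 ng/mL for 48 h. [3H]thymidine added for the last 6 h; incorporation counted by scintillation. Normalized to maximal control incorporation. Triplicate.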

[5] = Selectivity for Kv1.3 over Kv1.2 voltage-gated potassium channel subunit; how it was run: as §2
[6] = biological target: T1, Potassium voltage-gated channel subfamily A member 3; assay: Dissociation constant for blockade of voltage-gated potassium channel subunit Kv1.3 in human lymphocytes; no effect when tested at 10 uM; type: cell-based; how it was run: as §1
[7] = Selectivity for Kv1.3 over Kv1.5 voltage-gated potassium channel subunit; how it was run: as §2
[8] = Selectivity for Kv1.3 over Kv1.7 voltage-gated potassium channel subunit; how it was run: as §2
[9] = Selectivity for Kv1.3 voltage-gated K+ channel over IKCa1 [Ca2+] activated K+ channel; how it was run: as §2

T1 sequence (P22001 whole entry): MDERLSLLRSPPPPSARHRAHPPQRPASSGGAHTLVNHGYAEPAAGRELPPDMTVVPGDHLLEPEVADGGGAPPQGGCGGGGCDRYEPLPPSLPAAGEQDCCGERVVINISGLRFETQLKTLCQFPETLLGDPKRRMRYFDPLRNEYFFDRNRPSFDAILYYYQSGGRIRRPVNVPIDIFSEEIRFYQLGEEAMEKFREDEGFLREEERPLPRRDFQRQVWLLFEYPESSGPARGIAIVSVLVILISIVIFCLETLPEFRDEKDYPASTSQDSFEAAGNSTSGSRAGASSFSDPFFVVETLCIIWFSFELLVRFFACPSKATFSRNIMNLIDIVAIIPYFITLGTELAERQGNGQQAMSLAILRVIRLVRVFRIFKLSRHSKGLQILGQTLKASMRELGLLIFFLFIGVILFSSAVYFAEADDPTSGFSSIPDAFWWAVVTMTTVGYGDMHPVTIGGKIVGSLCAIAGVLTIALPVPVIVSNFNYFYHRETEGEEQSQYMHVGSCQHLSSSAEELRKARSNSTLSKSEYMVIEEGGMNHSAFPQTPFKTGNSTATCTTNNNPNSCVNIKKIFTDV

Kd [1]: Not Active
SMILES: COc1c(C(=O)/C=C/c2ccccc2)c(OCc2ccc(COc3c(C(=O)/C=C/c4ccccc4)c(OC)c4ccoc4c3OC)cc2)c(OC)c2occc12

Kd [2]: 2 µM
SMILES: COc1c(C(C)O)c(OCc2ccc(COc3c(C(C)O)c(OC)c4occc4c3OC)cc2)c(OC)c2occc12 (stereo unspecified)

Kd [2]: 17 µM
SMILES: COc1c(C(=O)/C=C/c2ccccc2)c(O)cc2occc12

Kd [2]: 0.56 µM
SMILES: COc1c(C(C)=O)c(OCc2cccc(COc3c(C(C)=O)c(OC)c4ccoc4c3OC)c2)c(OC)c2occc12

Kd [3]: 0.3 µM
Kd [2]: 0.68 µM
Kd [5]: 0.25 µM
SMILES: COc1c(C(C)=O)c(OCCCCCCOc2c(C(C)=O)c(OC)c3ccoc3c2OC)c(OC)c2occc12
EC50 [4]: 0.8 µM

Kd [6]: Not Active
SMILES: COc1c(C(=O)/C=C/c2cccc(/C=C/C(=O)c3c(O)c(OC)c4occc4c3OC)c2)c(O)c(OC)c2occc12

Kd [2]: 70 µM
SMILES: COc1c(/C(C)=N/N=C(\C)c2c(O)c(OC)c3occc3c2OC)c(O)c(OC)c2occc12

Kd [3]: 1.2 µM
Kd [7]: 5.1 µM
Kd [8]: 10 µM
Kd [5]: > 50 µM
Kd [9]: > 100 µM
SMILES: COc1c(C(=O)/C=C/c2ccccc2)c(O)c(OC)c2occc12
EC50 [4]: 0.6 µM

Kd [2]: 100 µM
SMILES: COc1c(C(C)=O)c(O)cc2occc12

Kd [3]: 1.7 µM
Kd [7]: 12 µM
Kd [8]: 50 µM
Kd [5]: > 50 µM
Kd [9]: > 100 µM
SMILES: COc1c(C(=O)/C=C/c2cccc(O)c2)c(O)c(OC)c2occc12
EC50 [4]: 1 µM

Kd [2]: 1 µM
SMILES: COc1c(C(=O)/C=C/c2cccs2)c(O)c(OC)c2occc12

Kd [1]: Not Active
SMILES: COc1c(C(=O)/C=C/C=C/c2ccccc2)c(O)c(OC)c2occc12

Kd [6]: Not Active
SMILES: COCCOCCOCCOCCOC(=O)c1cc(COc2c(C(C)=O)c(OC)c3ccoc3c2OC)ccc1COc1c(C(C)=O)c(OC)c2ccoc2c1OC

Kd [2]: 4 µM
SMILES: COc1c(C(C)=O)c(OCCOCCOc2c(C(C)=O)c(OC)c3ccoc3c2OC)c(OC)c2occc12

Kd [2]: 1 µM
SMILES: COc1c(C(C)=O)c(OCc2ccc(COc3cc4occc4c(OC)c3C(C)=O)cc2)cc2occc12

Kd [2]: 3.1 µM
SMILES: COc1c(C(C)=O)c(OCc2ccc(COc3c(C(C)=O)c(OC)c4ccoc4c3OC)cc2)c(OC)c2occc12

Kd [6]: Not Active
SMILES: COc1c(C(C)=O)c(OCc2cc(COc3c(C(C)=O)c(OC)c4ccoc4c3OC)cc(COc3c(C(C)=O)c(OC)c4ccoc4c3OC)c2)c(OC)c2occc12

Kd [3]: 2 µM
Kd [7]: 20 µM
Kd [2]: 0.8 µM
Kd [8]: > 50 µM
Kd [5]: > 50 µM
Kd [9]: > 100 µM
SMILES: COc1cccc(/C=C/C(=O)c2c(O)c(OC)c3occc3c2OC)c1
EC50 [4]: 1 µM

Kd [2]: 0.6 µM
SMILES: COc1c(C(=O)CCc2ccccc2)c(O)c(OC)c2occc12

Kd [2]: 0.82 µM
SMILES: COc1c(C(C)=O)c(OCCCCCOc2c(C(C)=O)c(OC)c3ccoc3c2OC)c(OC)c2occc12

Kd [2]: 5 µM
SMILES: COc1c(C(C)=O)c(OCc2ccc(COc3c(C(C)=O)c(OC)c4ccoc4c3OC)c(C(=O)O)c2)c(OC)c2occc12

Kd [2]: 10 µM
SMILES: COc1c(C(C)=O)c(OCc2ccccc2)c(OC)c2occc12

Kd [2]: 0.8 µM
SMILES: COc1c(C(=O)/C=C/c2cc(Br)cs2)c(O)c(OC)c2occc12

Kd [2]: 3 µM
SMILES: COc1c(C(C)=O)c(OCCCCCCCOc2c(C(C)=O)c(OC)c3ccoc3c2OC)c(OC)c2occc12

SMILES: COc1c(C(C)=O)c(O)c(OC)c2occc12
Kd [2]: 50 µM

Kd [2]: 0.7 µM
SMILES: COc1c(C(=O)/C=C/c2ccc(C)cc2)c(O)c(OC)c2occc12

Kd [2]: 0.1 µM
SMILES: C=C1C[C@@]2(O)[C@@H]3CC[C@@]4(C)[C@@H]5C=CC(=O)OC[C@]5(C(C)OC(C)=O)[C@@H](OC(C)=O)[C@@H](OC(C)=O)[C@@H]4[C@@]3(C)[C@H](OC(C)=O)[C@H](OC(C)=O)[C@@]2(C)C2(C(=O)OC)O[C@H]12 (stereo partly specified) [CORREOLIDE]
EC50 [4]: 0.3 µM

SMILES: Nc1ccncc1 [DALFAMPRIDINE]
Kd [3]: 290 µM
Kd [7]: 270 µM
Kd [5]: 590 µM
Kd [9]: 29 µM
